Test [1] is described as follows: Decrease in EGF induced AP1 dependent transcription in mouse […] cells at 1.1 ug/ml by luciferase assay. It is filed as functional. The arrangement: scale not given: the % may be the effect or the level left. In a few lines: (§1)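 JB6-LucAP-1 reporter cells activated with EGF (10 ng/mL), TPA (20 ng/mL) or UVB (4 kJ/m2), plated at 6 × 10^3/well in 5% FBS/MEM and kept 24 h. Compound added in 0.1% FBS-MEM for 24 h. Cells lysed 1 h at room temperature, then luciferase luminescence read. Two independent experiments, five samples per concentration.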

The nature of test [2]: Decrease in TPA induced AP1 dependent transcription in mouse JB6 Cl41 cells at 1.1 ug/ml by luciferase assay. Further details: scale not given: the % may be the effect or the level left. Type of test: functional. In outline:
as §1

Test [3] deals with HeLa. In words: Cytotoxicity against human HeLa cells. Type of test: functional, cell-based. In a few lines:
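HeLa cells seeded at 6000 cells/well and cultured 12 h in RPMI with 10% FBS. Medium then replaced with 5% FBS-RPMI containing test concentrations, 22 h incubation. MTS added and reduction read 2 h later by absorbance at 492 nm, with 690 nm as background.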

Test [4] has as its system THP-1. Kind of test: Cytotoxicity against human THP1 cells. Type of test: functional, cell-based.
Test [5] can be described thus: Inhibition EGF induced mouse JB6 P+Cl41 cells colony formation in soft agar. It is filed as functional. In outline: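 JB6 P+ Cl41 cells (8 × 10^3/mL) activated with EGF (10 ng/mL), in 0.33% BME agar with 10% FBS over a 0.5% BME agar layer, compound in both layers. Kept 1 week at 37 °C, 5% CO2. Colonies scored by microscopy and INCC50 derived. Two independent experiments in triplicate.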

Test [6] can be described thus: Cytotoxicity against mouse JB6Cl41 cells. It is filed as functional, cell-based. The note with it: JB6 Cl41.
Test [7] in a line: Decrease in UVB induced AP1 dependent transcription in mouse JB6 Cl41 cells at 0.7 ug/ml by luciferase assay. It is filed as functional. Further details: scale not given: the % may be the effect or the level left. In outline: as §1
The nature of test [8]: Increase in p53 dependent transcription in mouse JB6 Cl41 cells at 1.8 ug/ml by luciferase assay. Type of test: functional. In outline:
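JB6-Lucp53 reporter cells, not activated, plated at 6 × 10^3/well in 5% FBS/MEM and kept 24 h. Compound added in 0.1% FBS-MEM for 24 h. Cells lysed 1 h at room temperature, then luciferase luminescence read. Two independent experiments, five samples per concentration.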

Test [9] in a line: Decrease in EGF induced NFKappaB dependent transcription in mouse JB6 Cl41 cells at 0.7 ug/ml by luciferase assay. It is filed as functional. Further details: scale not given: the % may be the effect or the level left. In outline:
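JB6-LucNF-κB reporter cells activated with EGF (10 ng/mL), plated at 6 × 10^3/well in 5% FBS/MEM and kept 24 h. Compound added in 0.1% FBS-MEM for 24 h. Cells lysed 1 h at room temperature, then luciferase luminescence read. Two independent experiments, five samples per concentration.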

As a reminder, the IC50 is the concentration that gives 50% inhibition. In the case of `CO[C@@H]1[C@@H](O)[C@H](O[C@@H]2[C@@H](O)[C@H](O[C@H]3[C@H](O)[C@@H](O[C@@H]4OC[C@@H](O)[C@H](O)[C@H]4O)[C@H](O[C@H]4[C@H](OC5CC[C@]6(C)[C@H]7CCC89C(=O)O[C@@](C)(CCCC(C)C)C8[C@@H](OC(C)=O)C[C@@]9(C)C7=CC[C@H]6C5(C)C)OC[C@@H](OS(=O)(=O)[O-])[C@@H]4O)O[C@@H]3C)OC[C@H]2O)O[C@H](CO)[C@H]1O.[Na+]` (stereo partly specified) [FRONDOSIDE A], the Activity is 51% in test [1]; 20% in test [2]; 41% in test [7]; 39% in test [8]; 37% in test [9]. In addition, the IC50 in test [3] was 2.1 µg/mL; in test [4], 4.5 µg/mL; in test [6] it was 5.9 µg/mL. For the same compound, in [5], the INCC50 is 0.8 µg/mL.

Compound `C=C(C)CCC[C@]1(C)OC(=O)C23CC[C@H]4C(=CC[C@H]5C(C)(C)C(O[C@@H]6OC[C@@H](OS(=O)(=O)[O-])[C@H](O)[C@H]6O[C@@H]6O[C@H](CO)[C@@H](O[C@@H]7O[C@H](CO)[C@@H](O)[C@H](O[C@@H]8O[C@H](CO)[C@@H](O)[C@H](OC)[C@H]8O)[C@H]7O)[C@H](O)[C@H]6O[C@@H]6OC[C@@H](O)[C@H](O)[C@H]6O)CC[C@]45C)[C@]2(C)C[C@H](OC(C)=O)C31.[Na+]` (stereo partly specified) [OKHOTOSIDE B1] gave an IC50 in test [3] of 34 µg/mL.

For the compound `C=C(C)CCC[C@]1(C)OC(=O)C23CC[C@H]4C(=CC[C@H]5C(C)(C)C(O[C@@H]6OC[C@@H](OS(=O)(=O)[O-])[C@H](O)[C@H]6O[C@@H]6O[C@H](CO)[C@@H](O[C@@H]7O[C@H](COS(=O)(=O)[O-])[C@@H](O)[C@H](O[C@@H]8O[C@H](CO)[C@@H](O)[C@H](OC)[C@H]8O)[C@H]7O)[C@H](O)[C@H]6O[C@@H]6OC[C@@H](O)[C@H](O)[C@H]6O)CC[C@]45C)[C@]2(C)C[C@H](OC(C)=O)C31.[Na+].[Na+]` (stereo partly specified) [OKHOTOSIDE B2], in [3], it took 13 µg/mL to reach half-maximal inhibition (IC50).

These data come from ChEMBL document CHEMBL1144836, “Constituents of the sea cucumber Cucumaria okhotensis. Structures of okhotosides B1-B3 and cytotoxic activities of some glycosides from this species” (J Nat Prod, 2008).
